KCNQ1 act – potentiates or activates the human KCNQ1 potassium channel; CHO-K1 KCNQ1, thallium flux FluxOR fluorescence; active compounds read high; hit rate 0.35% among 310,000; B-score at 10 µM; AID 2648;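 active = fluorescence ratio B-score, a plate-corrected score, at least three library SD, with initial intensity B-score within 5 SD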
Target sequence (P51787 whole entry, looked up): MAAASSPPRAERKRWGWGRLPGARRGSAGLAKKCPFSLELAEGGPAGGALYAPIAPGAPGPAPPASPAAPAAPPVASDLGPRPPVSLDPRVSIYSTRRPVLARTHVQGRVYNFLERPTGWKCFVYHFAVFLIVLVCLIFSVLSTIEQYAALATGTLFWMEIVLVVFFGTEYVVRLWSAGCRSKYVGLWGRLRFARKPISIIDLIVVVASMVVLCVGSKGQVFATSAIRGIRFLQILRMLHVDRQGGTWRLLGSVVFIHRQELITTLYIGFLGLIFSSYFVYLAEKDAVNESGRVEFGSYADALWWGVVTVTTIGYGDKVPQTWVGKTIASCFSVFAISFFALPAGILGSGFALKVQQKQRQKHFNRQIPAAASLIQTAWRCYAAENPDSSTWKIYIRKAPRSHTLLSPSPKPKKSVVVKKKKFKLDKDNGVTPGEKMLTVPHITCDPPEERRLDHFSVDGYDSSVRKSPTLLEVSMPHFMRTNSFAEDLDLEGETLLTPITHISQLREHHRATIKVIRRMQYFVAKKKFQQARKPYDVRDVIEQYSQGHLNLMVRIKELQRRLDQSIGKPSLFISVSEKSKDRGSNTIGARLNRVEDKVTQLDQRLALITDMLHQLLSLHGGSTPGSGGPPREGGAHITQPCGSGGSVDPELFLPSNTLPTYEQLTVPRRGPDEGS
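Assay system: CHO-K1 cells stably expressing KCNQ1; Medium: assay buffer with matched DMSO; Also added: K+/Tl+ depolarizing stimulus; Dosing: single dose; Timing: dye 90 min, compound 20 min, room temperature; Measured by: kinetic FluxOR thallium fluorescence, 10-s 1-Hz baseline, 110-s post-stimulus read; Read-out: peak-minus-minimum fluorescence over initial fluorescence, negative-control normalized, B-scored.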
KCNQ1 inh – human KCNQ1 channel inhibition; P51787; CHO-K1 KCNQ1, FluxOR thallium flux fluorescence; active compounds read high; B-score at 10 µM; hit rate 1.3% among 310,000; AID 2642;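 active = compounds whose thallium flux B-score, printed positive for inhibition, exceeds three library SD while starting fluorescence stays within three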;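 note: channel opened by potassium depolarization with thallium stimulus after 20 min compound exposure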
hERG rescue – hERG (human) protection from proarrhythmic block. Q12809. CHO-hERG, FluxOR thallium flux, dofetilide IC70 present. activation (rescue from dofetilide block), less the hit threshold, % at 10 µM. hit rate 0.51% among 310,000. AID 1511;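 active = activation above the mean of controls blocked by dofetilide plus 5 SD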;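 note: thallium influx through hERG after potassium depolarization seen as dye fluorescence rise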
KCNK9 inh – inhibitors of human KCNK9 two-pore domain potassium channel. Q9NPC2. HEK293 KCNK9, FluxOR thallium flux fluorescence; active compounds read low. B-score at 10 µM. hit rate 1.2% among 310,000;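 active = ratio B-score over 3 SD below the library mean, with starting fluorescence within 5 SD of its mean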;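 note: negative B-score means less thallium flux so channel inhibition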
KCNK3 block – human KCNK3 channel inhibition, primary screen; CHO-KCNK3 thallium flux, FluxOR fluorescence; active compounds read low; B-score at 10 µM; hit rate 0.84% among 340,000;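 active = B-score under library mean minus 4 SD, starting fluorescence ratio at most library mean plus 5 SD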;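 note: more negative B-score means stronger inhibition of thallium flux through KCNK3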
KCNK9 inh conf – confirmation of human KCNK9 potassium channel inhibitors; shares compounds with KCNK9 inh; HEK293 KCNK9 cells, FluxOR thallium flux fluorescence; inhibition, % at 10 µM; hit rate 43% among 4,900;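 active = thallium signal inhibited by more than 5 SD of the compound-free buffer control wells, on both duplicate plates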;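 note: 0% = assay buffer control wells without compound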
Kir2-1 spec – mouse Kir2.1 off-target activity of KCNK9 modulators | shares compounds with KCNK9 inh | Kir2.1 cells, FluxOR thallium flux fluorescence | inhibition, % at 10 µM | hit rate 4% among 4,900 | AID 492993;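 active = thallium signal drop more than 5 SD beyond the mean of the no-compound control wells, seen in both duplicate plates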;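 note: signal is fluorescence rise after thallium addition divided by baseline fluorescence; plate controls were assay buffer only for no effect and full block by chlorpromazine control for full effect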
HEK293 Tl ctr – non-induced cell nonspecific activity of KCNK9 modulators | hit rate 40% among 4,900 | AID 492997 | non-induced KCNK9-HEK293, FluxOR thallium flux | inhibition, % at 10 µM | shares compounds with KCNK9 inh;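 active = thallium signal drop beyond 5 SD of the untreated control mean, on both duplicate plates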;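 note: plate controls were buffer only IC0 wells for no effect and SID17386958 at its maximal inhibitory level for full effect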
Active calls of the source: *; i = inactive; . = no result given. In the library only some 3.1% were active in any assay of this set; here they are far more common.

SMILES	KCNQ1 act	KCNQ1 inh	hERG rescue	KCNK9 inh	KCNK3 block	KCNK9 inh conf	Kir2-1 spec	HEK293 Tl ctr
O=C1CC(NS(=O)(=O)c2ccc([N+](=O)[O-])cc2)CN1c1ccc(Cl)cc1 (stereo unspecified)	i	i	-6	i	i	.	.	.
COCCOc1cc(NC(=O)c2sccc2Oc2ccc([N+](=O)[O-])cc2F)c(Cl)cc1Cl	i	9*	-5	i	i	i	i	i
COc1ccc(S(=O)(=O)N2CCCCC2)cc1NC(=O)C1COc2ccccc2O1 (stereo unspecified)	i	i	-12	i	i	.	.	.
N#Cc1c(-c2ccccc2)nc(SCC(=O)N2c3ccccc3Sc3ccccc32)[nH]c1=O	i	i	-38	i	i	i	i	25%*
CCn1c(SCC(=O)Nc2nc3ccccc3s2)nc2c(c1=O)SC(C)C2 (stereo unspecified)	i	i	-7	i	.	.	.	.
O=C(Cn1c(=O)c2c(ncn2C2CCCC2)n(Cc2ccccc2)c1=O)N1CCc2ccccc21	i	i	-10	i	i	i	i	i
Cc1ccc(C)c(-c2cc(C(=O)N/N=C/c3cccnc3)c3ccccc3n2)c1	i	i	-14	-13*	-9.9*	54%*	i	32%*
OCCOCCN1CCN(C2=Nc3ccccc3Sc3ccccc32)CC1	i	i	.	i	i	.	.	.
Cn1cccc1/C=N/N1CCN(Cc2cccc3ccccc23)CC1	i	i	-7	i	i	i	i	i
Oc1ccc(N=Nc2ccc3c(c2)OCCO3)c2cccnc12	55*	i	-10	i	i	i	i	i
CCN1CCN(C(=S)Nc2sc(C)c(-c3ccccc3)c2C(=O)OC)CC1	i	6*	-6	i	i	i	i	i
CCCOc1ccc(Cc2c(Cl)nc(SC)nc2OC)cc1	i	i	-5	i	i	i	i	i
O=C1CCC(/C=C/c2ccccc2)=NN1Cc1ccc(F)cc1	i	i	-10	i	i	i	i	i
CC(C)CSC1=NSC2=NC(=O)/C(=C\c3ccccc3)C(=N)N12	20*	i	22*	i	i	i	i	i
CCCn1c(=O)c(C(=O)NCc2cccnc2)c(O)c2ccccc21	i	i	-9	i	i	.	.	.
CCN(CC)c1ccc(/C=N/N2CCN(Cc3cccc4ccccc34)CC2)c(O)c1	i	i	-8	i	i	i	i	i
O=C(NC(=Nc1nc2ccccc2o1)NC(=O)c1ccccc1)c1ccccc1	i	i	-9	i	i	.	.	.
CCn1cc(/C=C(\NC(=O)c2ccccc2F)C(=O)NCCN2CCOCC2)c2ccccc21	i	i	-11	i	i	i	i	i
COc1ccc2cc(C(=O)C3CCCN(C(=O)CCc4ccccn4)C3)ccc2c1 (stereo unspecified)	i	i	-21	i	i	i	i	i
Cc1ccc2nc(-c3ccccn3)cc(C(=O)NCCc3ccc(F)cc3)c2c1	i	i	-3	i	i	.	.	.
CC(=O)Nc1ccc(S(=O)(=O)N2CCCN(c3nc(C)cc(C)c3C#N)CC2)cc1	i	i	-10	i	i	.	.	.
Cc1ccc(SCc2nc(-c3ccccc3)no2)cc1	i	i	-6	i	i	.	.	.
O=C(CS(=O)c1ccc(Br)cc1)N1CCOCC1 (stereo unspecified)	i	i	-6	i	i	.	.	.
COc1cccc(C(=O)C2CCCN(Cc3cccc(-n4nc(C)cc4C)c3)C2)c1 (stereo unspecified)	i	i	-15	i	i	i	i	i
COc1ccc(N(CCCN2C(=O)c3cccc4cccc(c34)C2=O)C(=O)c2cccnc2)cc1	i	i	-8	i	i	i	i	i
SMILES	KCNQ1 act	KCNQ1 inh	hERG rescue	KCNK9 inh	KCNK3 block	KCNK9 inh conf	Kir2-1 spec	HEK293 Tl ctr
O=C(Nc1ccc(Cl)cc1)Nc1nnc(-c2ccncc2)s1	i	i	-11	i	i	.	.	.
CCC(c1nnnn1Cc1ccco1)N1CCN(c2cc(Cl)ccc2C)CC1 (stereo unspecified)	i	i	-6	-11*	i	54%*	i	42%*
NCCCC(=O)N1c2ccccc2Sc2ccc(Cl)cc21	i	i	-3	i	i	.	.	.
Cc1ccc(OCCN(C)C(=O)c2cc(COc3ccc(F)cc3F)on2)cc1	i	i	-14	i	i	i	i	i
CC(C)OC(=O)NCCOC(=O)Nc1cccc(Cl)c1	i	i	-2	i	i	.	.	.
O=C(Nc1ccccc1)OCCOc1ccc(Cl)cc1Cl	.	.	.	.	i	.	.	.
COc1cc(OC)cc(C(=O)NNC(=O)C(CCC(N)=O)NS(=O)(=O)c2ccc(Cl)cc2)c1 (stereo unspecified)	.	.	.	.	i	.	.	.
O=C(Nc1cccc(F)c1)NC1CCN(Cc2ccccc2)CC1	i	i	-6	i	i	.	.	.
O=C(CSc1ccc(-c2ccc(Cl)cc2)nn1)N1CCCc2ccccc21	i	i	-15	i	i	i	i	i
COC(=O)c1cc2sc(Cl)cc2n1CC(=O)Nc1cccc(SC)c1	i	i	-4	-10*	i	48%*	i	32%*
Cc1cccc(S(=O)(=O)N2CCN(Cc3ccc4c(c3)OCO4)CC2)c1	i	i	-8	i	i	i	i	i
O=C(CSCc1cnn(-c2ccccc2)c1-n1cccc1)NCc1ccccn1	i	i	-10	i	i	.	.	.
COC(=O)c1sc(-c2ccc(Cl)cc2)cc1NC(=O)CSCC(=O)O	i	i	-13	i	i	i	i	i
CCCNC(=O)c1ccc(COc2ccc(CCC)cc2OC)o1	i	i	-5	i	i	.	.	.
O=C(OCCN(C1=NS(=O)(=O)c2ccccc21)c1ccccc1Cl)c1ccc(Cl)cc1	i	i	-10	-8.1*	i	30%*	i	30%*
C=CCN(C(=O)c1oc2c(Cl)cc(C)cc2c1C)C1CCS(=O)(=O)C1 (stereo unspecified)	i	i	-7	i	i	i	i	i
